Laboratory results taken from ChEMBL document CHEMBL5647697, “Akt inhibition synergizes with polycomb repressive complex 2 inhibition in the treatment of multiple myeloma” (2019).
The source made the active and inactive calls. The calls are words filed in the database; no cut-off is given here.

Key:
OPM-2/BTZ [1] = test: Downregulation of CDK1 protein expression in human OPM-2/BTZ cells incubated at 0.3 to 3 micromol/L for 48 hrs by Western blot analysis; format: functional, cell-based; details: dose 0.3-3 µmol/L
MM1.S [2] = test: Downregulation of cyclin D1 protein expression in human MM1.S cells incubated at 0.3 to 3 micromol/L for 48 hrs by Western blot analysis; format: functional, cell-based; details: dose 0.3-3 µmol/L
Outline: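 MM.1S and H929 cells given TAS-117 at the indicated doses for 48 h. Protein levels assessed by immunoblot.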

OPM-2/BTZ [3] = test: Downregulation of CDK2 protein expression in human OPM-2/BTZ cells incubated at 0.3 to 3 micromol/L for 48 hrs by Western blot analysis; format: functional, cell-based; details: dose 0.3-3 µmol/L
OPM-2/BTZ [4] = test: Downregulation of phospho-Rb protein expression in human OPM-2/BTZ cells incubated at 0.3 to 3 micromol/L for 48 hrs by Western blot analysis; format: functional, cell-based; details: dose 0.3-3 µmol/L
MM1.S [5] = test: Synergistic activity against human MM.1S cells assessed as combination index […] in presence of 1.25 uM UNC1999 […] at 0.5 uM incubated for 48 hrs by […] assay; format: functional
Outline: (§1)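 Cells were exposed to the EZH2/EZH1 inhibitor (UNC1999 or GSK126) for 72 h in total, with the Akt inhibitor added for the last 48 h. Viability was read by MTS assay relative to untreated control cells, in triplicate. The combination index for each dose pair came from isobologram analysis.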

MM1.S [6] = test: Synergistic activity against human MM.1S cells assessed as combination index […] in presence of 5 uM UNC1999 for 72 hrs […] at 0.25 uM incubated for 48 hrs by MTT assay; format: functional; outline: as §1
NCI-H929 [7] = test: Synergistic activity against human NCI-H929 cells assessed as combination index […] in presence of 2.5 uM UNC1999 […] at 0.125 uM incubated for 48 hrs by […]; format: functional; outline: as §1
NCI-H929 [8] = test: Synergistic activity against human NCI-H929 cells assessed as combination index preincubated in presence of 2.5 uM UNC1999 […] at 0.5 uM incubated for 48 hrs by […]; format: functional; outline: as §1
NCI-H929 [9] = test: Synergistic activity against human NCI-H929 cells assessed as combination index […] in presence of 5 uM GSK126 […] compound addition at 0.125 uM incubated for 48 hrs by […]; format: functional; outline: as §1
OPM-2/BTZ [10] = test: Synergistic activity against human OPM-2/BTZ cells assessed as combination index preincubated in presence of 2.5 uM GSK126 for 72 hrs followed by compound addition at 1 uM incubated for 48 hrs by MTT assay; format: functional
OPM-2/BTZ [11] = test: Synergistic activity against human OPM-2/BTZ cells assessed as combination index preincubated in presence of 5 uM GSK126 for 72 hrs followed by compound addition at 2 uM incubated for 48 hrs by MTT assay; format: functional
OPM-2 [12] = test: Synergistic activity against human OPM-2 cells assessed as combination index preincubated in presence of 2.5 uM GSK126 for 72 hrs followed by compound addition at 2.5 uM incubated for 48 hrs by MTT assay; format: functional
OPM-2 [13] = test: Synergistic activity against human OPM-2 cells assessed as combination index preincubated in presence of 5 uM GSK126 for 72 hrs followed by compound addition at 5 uM incubated for 48 hrs by MTT assay; format: functional
MM1.S [14] = test: Induction of apoptosis in human MM1.S cells assessed as late apoptotic cells at 2 micromol/L incubated for 12 hrs by annexin V/PI staining based flow cytometry (reference value: 3.6%); format: functional; details: dose 2 µmol/L, at 2 µM
MM1.S [15] = test: Induction of apoptosis in human MM1.S cells assessed as necrotic cells preincubated in presence of 5 micromol/L UNC1999 for 48 hrs followed by compound addition at 2 micromol/L incubated for 12 hrs by annexin V/PI staining based flow cytometry (reference value: 0.17%); format: functional; details: dose 2 µmol/L, at 2 µM
MM1.S [16] = test: Induction of apoptosis in human MM1.S cells assessed as early apoptotic cells preincubated in presence of 5 micromol/L UNC1999 for 48 hrs followed by compound addition at 2 micromol/L incubated for 12 hrs by annexin V/PI staining based flow cytometry (reference value: 8.03%); format: functional; details: dose 2 µmol/L, at 2 µM
MM1.S [17] = test: Upregulation of EZH1 mRNA expression in human MM1.S cells at 0.03 to 3 micromo/L at 6 to 48 hrs by qRT-PCR analysis; format: functional, cell-based; details: dose 0.03-3 µmol/L, time 6-48 hrs
Outline: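 EZH1 mRNA was measured by qRT-PCR in MM.1S and H929 cells. Dose series: cells were treated with graded TAS-117 for 24 h. Time course: cells were treated with 3 μmol/L for the indicated times. Fold change is after GAPDH normalization, relative to the untreated control. Data are SD of triplicates.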

MM1.S [18] = test: Downregulation of EZH2 mRNA expression in human MM1.S cells transduced with EZH1 at 0.3 micromol/L after 24 hrs by qRT-PCR analysis; format: functional, cell-based; details: dose 0.3 µmol/L
Outline: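 EZH1-shRNA or shLuc lentivirus-transduced MM.1S cells treated with TAS-117 at the indicated doses for 24 h. EZH2 mRNA by RT-qPCR, fold change normalized to GAPDH.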

NCI-H929 [19] = test: Cytotoxicity against human NCI-H929 cells transduced with EZH1 assessed as enhanced sensitivity at 0.156 to 2.5 micromol/L 48 hrs by MTS assay; format: functional, cell-based; details: dose 0.156-2.5 µmol/L
Outline: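 MM.1S or H929 cells transduced with lentiviral shRNA against EZH1 or against luciferase (shLuc control), then given TAS-117 at the indicated doses for 48 h. Viability by MTS relative to untreated control; mean ± SD of triplicates; compared with shLuc.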

NCI-H929 [20] = test: Upregulation of BIM mRNA expression in human NCI-H929 cells at 1 micromol/L after 24 hrs by qRT-PCR analysis; format: functional, cell-based; details: dose 1.0 µmol/L
Outline: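 Cells were exposed to 1 μmol/L TAS-117 for 24 h. mRNA of FOXO3, FOXO4, BIM and CDKN1B was measured by qRT-PCR in H929 cells. Fold change is relative to the untreated control after normalization to GAPDH. Data are SD of triplicates.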

OPM-2 [21] = test: Synergistic activity against human OPM-2 cells assessed as combination index preincubated in presence of 1.25 uM UNC1999 for 72 hrs followed by compound addition at 1.25 uM incubated for 48 hrs by MTT assay; format: functional
OPM-2 [22] = test: Synergistic activity against human OPM-2 cells assessed as combination index preincubated in presence of 2.5 uM UNC1999 for 72 hrs followed by compound addition at 2.5 uM incubated for 48 hrs by MTT assay; format: functional
NCI-H929 [23] = test: Induction of apoptosis in human NCI-H929 cells assessed as late apoptotic cells at 5 micromol/L incubated for 48 hrs by annexin V/PI staining based flow cytometry (reference value: […]%); format: functional; details: dose 5 µmol/L
NCI-H929 [24] = test: Induction of apoptosis in human NCI-H929 cells assessed as viable cells at 5 micromol/L incubated for 48 hrs by annexin V/PI staining based flow cytometry (reference value: 95.6%); format: functional; details: NCI-H929, 48 h, dose 5 µmol/L, read-out: Activity
NCI-H929 [25] = test: Induction of apoptosis in human NCI-H929 cells assessed as late apoptotic cells preincubated in presence of 5 micromol/L UNC1999 for 48 hrs followed by compound addition at 2 micromol/L incubated for 12 hrs by annexin V/PI staining based flow cytometry (reference value: […]%); format: functional; details: dose 2 µmol/L

With `C[C@]1(O)C[C@@](N)(c2ccc(-c3nc4n(c3-c3ccccc3)COc3ccncc3-4)cc2)C1` [PIFUSERTIB] the Activity (OPM-2/BTZ [1]) was “Active”, the Activity (MM1.S [2]) was “Active” and the Activity (OPM-2/BTZ [3]) was “Active”. The Activity (OPM-2/BTZ [4]) was “Active”, the CI (MM1.S [5]) was 0.357 and the CI (MM1.S [6]) was 0.237. For the same molecule, the CI (NCI-H929 [7]) was 0.783, the CI (NCI-H929 [8]) was 0.807 and the CI (NCI-H929 [9]) was 7.124. For the same molecule, the CI (OPM-2/BTZ [10]) was 0.359, the CI (OPM-2/BTZ [11]) was 0.967 and the CI (OPM-2 [12]) was 2.563. It also gave a CI (OPM-2 [13]) of 5.39, an Activity (MM1.S [14]) of 4.57% and an Activity (MM1.S [15]) of 1.04%. For the same molecule, the Activity (MM1.S [16]) was 40.7%, the Activity (MM1.S [17]) was “Dose-Dependent Effect” and the Activity (MM1.S [18]) was “Active”. The Activity (NCI-H929 [19]) was “Active”, the Activity (NCI-H929 [20]) was “Active” and the CI (OPM-2 [21]) was 1.33. The CI (OPM-2 [22]) was 2.79, the Activity (NCI-H929 [23]) was 6.81% and the viability at 5 µM (NCI-H929 [24]) was 82.7%. For the same molecule, the Activity (NCI-H929 [25]) was 11.3%.
